The experiment has as its system platelets, SFLLRN actin polymerization, FITC-phalloidin flow. Description: blockers of PAR1 peptide-driven F-actin formation – cell-based, FITC-phalloidin flow cytometry, repeated runs, selectivity assay for platelet granule secretion inhibitor project, late-stage follow-up (AID 2657). The following applies: at 10 µM; hits give high values. In a few lines:
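System: Gel-filtered platelets; Reagent: 5 µM SFLLRN or unstimulated; Doses: 10 µM compound, single dose; Timing: 20 min compound, 15 min agonist, 37 °C; Measured by: FITC-phalloidin F-actin staining, flow cytometry; Control set: DMSO-only wells at 0.3% as neutral control.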

In general, inhibition refers to the relative decrease from the control value, in per cent.

As to `C/C(=N/NC(=O)C1CCCC1)c1ccc(NC(=O)C(F)(F)F)cc1`, the inhibition was 73.5%. In the case of `Cc1ccc(-n2c(N)c(C#N)c(-c3ccccc3)c(C#N)c2=O)cc1`, the inhibition was 99%.

These data come from PubChem BioAssay AID2657 (Broad Institute, 2010).
